Experiments:
[1] = Drug metabolism in New Zealand White rabbit liver microsomes assessed per mg/ml of protein at 0.5 mM after 24 hrs by LC-MS/MS analysis in presence of 5 mM UDPGA; type: ADME, Oryctolagus cuniculus, Microsome; conditions: read-out: Drug metabolism
How it was run: (§1)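 Optimization incubations with rabbit or calf liver microsomes or rabbit S9. Final substrate was 0.2, 0.5 or 2 mM, from DMSO stocks diluted 100-fold. Protein was 1 or 4 mg/mL and UDPGA 5 or 25 mM. Other components were 100 mM potassium phosphate pH 7.4 and an NADPH regenerating system. Microsomes were pre-treated on ice with alamethicin. Reactions ran at 37 °C, were stopped with methanol, processed, and analysed by LC/MS.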

[2] = Drug metabolism in New Zealand White rabbit liver microsomes assessed per 4 mg/ml of protein at 0.5 mM after 24 hrs by LC-MS/MS analysis in presence of 25 mM UDPGA; type: ADME, Oryctolagus cuniculus, Microsome; conditions: read-out: Drug metabolism; how it was run: as §1
[3] = Drug metabolism in calf liver microsomes assessed per 4 mg/ml of protein at 2 mM after 24 hrs by LC-MS/MS analysis in presence of 5 mM UDPGA; type: ADME, Bos taurus, Microsome; conditions: cattle, read-out: Drug metabolism; how it was run: as §1
[4] = Drug metabolism in New Zealand White rabbit liver S9 fraction assessed per mg/ml of protein at 0.5 mM after 24 hrs by LC-MS/MS analysis in presence of 25 mM UDPGA; type: ADME, subcellular, Oryctolagus cuniculus; conditions: read-out: Drug metabolism; how it was run: as §1
[5] = Drug metabolism in New Zealand White rabbit liver microsomes assessed per mg/ml of protein at 0.5 mM after 24 hrs by LC-MS/MS analysis in presence of 25 mM UDPGA; type: ADME, Oryctolagus cuniculus, Microsome; conditions: read-out: Drug metabolism; how it was run: as §1
[6] = Drug metabolism in New Zealand White rabbit liver S9 fraction assessed per mg/ml of protein at 2 mM after 24 hrs by LC-MS/MS analysis in presence of 5 mM UDPGA; type: ADME, subcellular, Oryctolagus cuniculus; conditions: read-out: Drug metabolism; how it was run: as §1
[7] = Drug metabolism in calf liver microsomes assessed per mg/ml of protein at 2 mM after 24 hrs by LC-MS/MS analysis in presence of 5 mM UDPGA; type: ADME, Bos taurus, Microsome; conditions: cattle, read-out: Drug metabolism; how it was run: as §1
[8] = Drug metabolism in New Zealand White rabbit liver S9 fraction assessed per mg/ml of protein at 2 mM after 24 hrs by LC-MS/MS analysis in presence of 25 mM UDPGA; type: ADME, subcellular, Oryctolagus cuniculus; conditions: read-out: Drug metabolism; how it was run: as §1
[9] = Drug metabolism in New Zealand White rabbit liver S9 fraction assessed per 4 mg/ml of protein at 0.5 mM after 24 hrs by LC-MS/MS analysis in presence of 5 mM UDPGA; type: ADME, subcellular, Oryctolagus cuniculus; conditions: read-out: Drug metabolism; how it was run: as §1
[10] = Drug metabolism in New Zealand White rabbit liver microsomes assessed per mg/ml of protein at 2 mM after 24 hrs by LC-MS/MS analysis in presence of 5 mM UDPGA; type: ADME, Oryctolagus cuniculus, Microsome; conditions: read-out: Drug metabolism; how it was run: as §1
[11] = Drug metabolism in New Zealand White rabbit liver S9 fraction assessed per mg/ml of protein at 0.2 mM after 24 hrs by LC-MS/MS analysis in presence of 5 mM UDPGA; type: ADME, subcellular, Oryctolagus cuniculus; conditions: read-out: Drug metabolism; how it was run: as §1
[12] = Drug metabolism in New Zealand White rabbit liver S9 fraction assessed per mg/ml of protein at 0.5 mM after 24 hrs by LC-MS/MS analysis in presence of 5 mM UDPGA; type: ADME, subcellular, Oryctolagus cuniculus; conditions: read-out: Drug metabolism; how it was run: as §1
[13] = Drug metabolism in New Zealand White rabbit liver microsomes assessed per mg/ml of protein at 0.2 mM after 24 hrs by LC-MS/MS analysis in presence of 5 mM UDPGA; type: ADME, Oryctolagus cuniculus, Microsome; conditions: read-out: Drug metabolism; how it was run: as §1
Liver microsomes = test: Drug metabolism in human liver microsomes assessed as M5 metabolite level at 100 uM after 4 hrs by LC/MS analysis in presence of UDPGA; type: ADME, Microsome
How it was run: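 Human liver microsomes under the screening protocol. Mix: 0.50 mg protein in 0.5 mL, 100 mM potassium phosphate pH 7.4, NADPH regenerating system, 5 mM UDPGA, 5 mM D-saccharic acid lactone. Microsomes were pre-incubated with alamethicin and the mix pre-warmed 5 min at 37 °C. After 4 h at 37 °C, the reaction was diluted with cold methanol and centrifuged. The filtered supernatant went to analytical HPLC; the M5 fraction was taken for MS/MS.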

[14] = Drug metabolism in New Zealand White rabbit liver microsomes assessed per mg/ml of protein at 0.2 mM after 24 hrs by LC-MS/MS analysis in presence of 25 mM UDPGA; type: ADME, Oryctolagus cuniculus, Microsome; conditions: read-out: Drug metabolism; how it was run: as §1
[15] = Drug metabolism in New Zealand White rabbit liver S9 fraction assessed per 4 mg/ml of protein at 0.5 mM after 24 hrs by LC-MS/MS analysis in presence of 25 mM UDPGA; type: ADME, subcellular, Oryctolagus cuniculus; conditions: read-out: Drug metabolism; how it was run: as §1
[16] = Drug metabolism in New Zealand White rabbit liver microsomes assessed per 4 mg/ml of protein at 2 mM after 24 hrs by LC-MS/MS analysis in presence of 25 mM UDPGA; type: ADME, Oryctolagus cuniculus, Microsome; conditions: read-out: Drug metabolism; how it was run: as §1
[17] = Drug metabolism in New Zealand White rabbit liver microsomes assessed per 4 mg/ml of protein at 0.5 mM after 24 hrs by LC-MS/MS analysis in presence of 5 mM UDPGA; type: ADME, Oryctolagus cuniculus, Microsome; conditions: read-out: Drug metabolism; how it was run: as §1
[18] = Activity at human recombinant glucuronyl transferase at 100 uM after 1 to 24 hrs by LC-MS/MS analysis in presence of UDPGA; type: ADME
How it was run: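 Recombinant human UDP-glucuronyl transferases. The mix held 100 mM potassium phosphate pH 7.4, 3.3 mM MgCl2, 5 mM UDPGA, and enzyme protein at 0.025–1 mg/mL depending on the enzyme. Substrate came from a 10 mM methanol stock. Mixtures were pre-warmed 5 min at 37 °C, the enzyme was added, and they were shaken at 37 °C for 1, 6 or 24 h. Methanol quench, centrifugation, filtration, drying, resuspension, LC/MS.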

[19] = Drug metabolism in New Zealand White rabbit liver microsomes assessed per mg/ml of protein at 2 mM after 24 hrs by LC-MS/MS analysis in presence of 25 mM UDPGA; type: ADME, Oryctolagus cuniculus, Microsome; conditions: read-out: Drug metabolism; how it was run: as §1
[20] = Drug metabolism in New Zealand White rabbit liver S9 fraction assessed per mg/ml of protein at 0.2 mM after 24 hrs by LC-MS/MS analysis in presence of 25 mM UDPGA; type: ADME, subcellular, Oryctolagus cuniculus; conditions: read-out: Drug metabolism; how it was run: as §1
[21] = Drug metabolism in New Zealand White rabbit liver S9 fraction assessed per 4 mg/ml of protein at 2 mM after 24 hrs by LC-MS/MS analysis in presence of 25 mM UDPGA; type: ADME, subcellular, Oryctolagus cuniculus; conditions: read-out: Drug metabolism; how it was run: as §1
[22] = Drug metabolism in New Zealand White rabbit liver S9 fraction assessed per 4 mg/ml of protein at 2 mM after 24 hrs by LC-MS/MS analysis in presence of 5 mM UDPGA; type: ADME, subcellular, Oryctolagus cuniculus; conditions: read-out: Drug metabolism; how it was run: as §1
[23] = Drug metabolism in calf liver microsomes assessed per 4 mg/ml of protein at 0.5 mM after 24 hrs by LC-MS/MS analysis in presence of 5 mM UDPGA; type: ADME, Bos taurus, Microsome; conditions: cattle, read-out: Drug metabolism; how it was run: as §1
[24] = Drug metabolism in New Zealand White rabbit liver S9 fraction assessed per 20 mg of protein at 1 mM after 24 hrs by LC/MS analysis in presence of UDPGA; type: ADME, subcellular, Oryctolagus cuniculus; conditions: read-out: Drug metabolism
How it was run: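 Scale-up reaction with rabbit liver S9. Each mix was 10 mL with 20 mg S9 protein, 100 mM potassium phosphate pH 7.4, 1 mM substrate (from a 0.1 M DMSO stock), an NADPH regenerating system (1.3 mM NADP+, 3.3 mM glucose-6-phosphate, 0.4 U/mL G6PDH, 3.3 mM MgCl2) and 10 mM UDPGA. Six parallel vials were shaken 24 h at 37 °C, then pooled, methanol-quenched, and passed through C18 SPE and prep HPLC.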

[25] = Drug metabolism in New Zealand White rabbit liver microsomes assessed per 4 mg/ml of protein at 2 mM after 24 hrs by LC-MS/MS analysis in presence of 5 mM UDPGA; type: ADME, Oryctolagus cuniculus, Microsome; conditions: read-out: Drug metabolism; how it was run: as §1

SMILES: COc1cc(OC)c2c(=O)[nH]c(-c3cc(C)c(OCCO)c(C)c3)nc2c1 [APABETALONE]
- metabolised at 24 h, 500 µM [1]: 39.5%
- metabolised at 24 h, 500 µM [2]: 54.3%
- metabolised at 24 h, 2000 µM [3]: 50.1%
- metabolised at 24 h, 500 µM [4]: 25.7%
- metabolised at 24 h, 500 µM [5]: 49.4%
- metabolised at 24 h, 2000 µM [6]: 17.5%
- metabolised at 24 h, 2000 µM [7]: 40.9%
- metabolised at 24 h, 2000 µM [8]: 16.7%
- metabolised at 24 h, 500 µM [9]: 33%
- metabolised at 24 h, 2000 µM [10]: 38.4%
- metabolised at 24 h, 200 µM [11]: 22.3%
- metabolised at 24 h, 500 µM [12]: 23.2%
- metabolised at 24 h, 200 µM [13]: 34.6%
- Drug metabolism (Liver microsomes): Active
- metabolised at 24 h, 200 µM [14]: 49.7%
- metabolised at 24 h, 500 µM [15]: 41.3%
- metabolised at 24 h, 2000 µM [16]: 48.9%
- metabolised at 24 h, 500 µM [17]: 24.1%
- Activity [18]: < 1%
- metabolised at 24 h, 2000 µM [19]: 39.7%
- metabolised at 24 h, 200 µM [20]: 21.4%
- metabolised at 24 h, 2000 µM [21]: 35.2%
- metabolised at 24 h, 2000 µM [22]: 30.3%
- metabolised at 24 h, 500 µM [23]: 56%
- metabolised at 24 h, 1000 µM [24]: 22%
- metabolised at 24 h, 2000 µM [25]: 30%
